Compound activity as filed in PubChem BioAssay.
MT stabilizer: microtubule stabilization, imaging screen; HeLa tubulin immunostaining HCS, 24 h; share of cells brighter than vehicle mean+2SD; % tubulin-high responders, % at 10 µM; 0.83% of 200,000 active;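 active means plate Z-score above 3 for both tubulin-high and condensed-nucleus cell shares, with cell loss under 80%, at 10 µM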;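 further: anti alpha tubulin signal scored within the nucleus-defined area of each cell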
Autophagy mod: autophagy modulation, high-content screen; MEF GFP-LC3 puncta imaging; test concentration mostly 10 µM; calls only at 10 µM (by protocol); 0.98% of 190,000 active;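 active means percentage of spot-positive cells more than 3 SD above its plate mean, without a fluorescence outlier flag or 80% toxicity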;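 further: spot-positive cell cutoff set from DMSO-treated cells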
b-catenin transl: alters nuclear translocation of beta-catenin in HeLa cells | immunofluorescence imaging | nuclear translocation activity, % at 5 µM | 0.3% of 190,000 active | AID 1665;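 active means nuclear translocation activity above 50% at 5 µM, with a well cell count of 50 or more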;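 further: per-cell ratio of nuclear to cytoplasmic median beta-catenin stain intensity; plate controls were DMSO negative control for no effect and GSK-3 inhibitor IX positive control for full effect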
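test system = HeLa cells, endogenous beta-catenin | dosing = single 5 µM dose plus 0.02–20 µM confirmation series | times = compound treatment 24 h, 37°C, 5% CO2 | technique = beta-catenin immunofluorescence imaging with DAPI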
Dynein transport: dynein cargo transport inhibition; z-score, hits read low; 0.47% of 220,000 active; AID 1381; 3617.4 mouse cells, GR-EGFP nuclear translocation imaging; test concentration mostly 20 µM; stimulated with dexamethasone, 1 µM; stronger effect = lower value;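 active means plate z-score of nuclear minus cytoplasmic receptor signal below a set negative limit, without overly bright fluorescence or cell loss, cut at about -3.5 in these data, passing the limit was not always enough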;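 further: z-score of nuclear minus cytoplasmic ring GR-EGFP intensity difference per well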
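Medium: Induction medium lacking tetracycline, stripped serum | Probe or stimulus: 1.0 µM final dexamethasone stimulus | Schedule: 48 h induction, then 1 h compound, then 30 min agonist, 37 °C | Signal: Automated 10x imaging of fixed Hoechst-stained cells | Evaluation: Per-cell GR-EGFP intensity, nucleus versus surrounding cytoplasmic ring, well-averaged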
CHOP inhibitor: blocks CHOP induction under ER stress; inhibition, % at 10 µM; 3.8% of 220,000 active; CHO-K1 CHOP-promoter luciferase, tunicamycin-induced, 15-18 h;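 active means compounds that reduced the stress-induced luciferase reporter signal by more than about 70% of percent inhibition, limit read from the data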;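 further: 0% = tunicamycin plus vehicle and 100% = wells without tunicamycin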
Lmaj promast: inhibitors of Leishmania major promastigote growth. inhibition, % at 10 µM. 9% of 200,000 active. Leishmania major promastigotes, resazurin fluorescence viability; in the data active means inhibition above about 50%;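 further: promastigotes grown with compound for 44 hours at 28 °C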
Numbers without * were called inactive; i = inactive; x = no result shown; + = active, no number; ! = not active in a repeat. Only some compounds are listed: those with a hit (about 12% of all), similar ones and a draw of the others.

SMILES	MT stabilizer	Autophagy mod	b-catenin transl	Dynein transport	CHOP inhibitor	Lmaj promast
CC1(C)Cc2nc3nc(SCC(=O)Nc4ccccc4)nc(N)c3cc2CO1	4	i	2	0.94	-10	16
CCCCc1oc2ccccc2c1C(=O)c1cc(I)c(OCCN(CC)CC)c(I)c1	x	i	-1	0.12	86*!	99*
COc1ccc(Cc2noc(CN3CCCN(Cc4ccc(F)cc4)CC3)n2)cc1OC	1	i	1	1.5	-2	77*
O=C(COc1ccccc1[N+](=O)[O-])c1ccccc1	2	i	0	0.21	-30	99*
COc1ccc(CCNC(=O)COC(=O)C23CC4CC(CC(Br)(C4)C2)C3)cc1	3	i	x	1.8	54	56*
Cc1cccc(NC(=S)NC2CC3CCC(C2)N3Cc2ccco2)c1 (centres undefined)	3	i	2	-0.97	-11	79*
CC(=O)c1ccc(OC(=O)C(CCS(C)(=O)=O)N2C(=O)c3ccccc3C2=O)cc1 (centres undefined)	2	i	x	-2.6	3	67*
CN(c1ccc(OCC(=O)OCC(=O)c2c(N)n(C)c(=O)n(C)c2=O)cc1)S(=O)(=O)c1ccc2ccccc2c1	2	i	-2	-0.7	12	10
Cc1ccc(C(=O)Nc2ccc3c4c(cccc24)CC3)cc1[N+](=O)[O-]	5	i	0	1.5	0	60*
CN1CCN(CCCN2c3ccccc3Sc3ccc(C(F)(F)F)cc32)CC1	3	i	-2	0.75	96*!	86*
COc1ccc(C)cc1NC(=O)COC(=O)c1ccc(OCc2ccc(Cl)cc2Cl)c(OC)c1	3	i	-2	-0.037	31	34
O=C(Nc1ccon1)c1ccc(OC2CCCC2)cc1	3	i	-3	1.5	78*	5
Cc1ccc(S(=O)(=O)NC(C)C(c2cccs2)N2CCN(C)CC2)cc1 (centres undefined)	5	i	-2	-0.35	32	-7
COc1ccc(CC(=O)OCC(=O)Nc2ccc(N3CCOCC3)cc2)cc1	x	x	2	0.54	1	x
Cc1ccsc1-c1nc(CSCC(=O)NCc2ccc3c(c2)OCO3)c(C)o1	2	i	x	0.71	81*	-3
CCC(CC)c1nc(C#N)c(NCc2ccccc2)o1	15*	i	4	1.6	12	6
Cc1ccc(-c2cc(C(=O)Nc3c(C)n(C)n(-c4ccccc4)c3=O)[nH]n2)c(O)c1C	x	x	0	-0.61	39	x
Clc1cccc(-c2nc(NCCCN3CCOCC3)c3ccccc3n2)c1	2	i	6	0.27	-8	80*
O=c1cc2c(nn1Cc1ccccc1Cl)-c1ccccc1CC2	2	i	4	1.2	86*	2
CCc1ccc(/C=C2/C(=O)N(c3ccccc3)C(=S)N2CC(=O)OC)s1	4	+	1	-1.8	44	8
Cc1ccc(C(=O)OC(C(=O)Nc2ccc(Cl)cc2C(F)(F)F)c2ccccc2)cc1 (centres undefined)	3	i	-3	-0.51	13	69*
Cc1nc(N2CCN(C)CC2)c2sc(=S)n(-c3ccccc3)c2n1	2	i	-2	0.81	-13	3
CC1=NN(C(=S)Nc2ccccc2)C(C)(C)C1	0	i	0	-0.037	37	-6
CC(C)C(NC(=O)c1ccc(F)cc1)C(=O)OCC(=O)N1CC(=O)Nc2ccccc21 (centres undefined)	4	i	x	1.1	4	68*
C/C(=N/NC(=O)CN1CCN(Cc2ccccc2Cl)CC1)c1cccnc1	x	x	0	1.4	7	x
O=[N+]([O-])c1cc(Br)c(O)c(C=Nc2ccc(N3CCOCC3)cc2)c1	5	i	1	-0.44	22	3
Cn1cccc1Cc1nnc(SCC(=O)Nc2ccc(F)cc2)n1-c1ccc(F)cc1	5	x	1	-0.68	51	7
Oc1ccc(CNc2ccc(F)cc2)c2cccnc12	3	i	-5	-0.62	70	-3
Nc1nc(NS(=O)(=O)c2ccc(Cl)cc2)nn1-c1ccccc1	x	x	0	0.28	8	x
